The values below come from ChEMBL document CHEMBL1152541, “Staurosporine tethered peptide ligands that target cAMP-dependent protein kinase (PKA): optimization and selectivity profiling” (Bioorg Med Chem, 2009).

In assay [1] the target is Proto-oncogene tyrosine-protein kinase receptor Ret (Homo sapiens) (UniProt P07949). Briefly: Binding affinity to human RET at 500 nM by cell-based competition binding assay relative to control in presence of DTT.
In assay [2] the target is Mitogen-activated protein kinase 11 (Homo sapiens) (UniProt Q15759). Briefly: Binding affinity to human p38beta at 500 nM by cell-based competition binding assay relative to control in presence of DTT.
Chain of Mitogen-activated protein kinase 11 (Homo sapiens) (Q15759 whole entry, canonical isoform): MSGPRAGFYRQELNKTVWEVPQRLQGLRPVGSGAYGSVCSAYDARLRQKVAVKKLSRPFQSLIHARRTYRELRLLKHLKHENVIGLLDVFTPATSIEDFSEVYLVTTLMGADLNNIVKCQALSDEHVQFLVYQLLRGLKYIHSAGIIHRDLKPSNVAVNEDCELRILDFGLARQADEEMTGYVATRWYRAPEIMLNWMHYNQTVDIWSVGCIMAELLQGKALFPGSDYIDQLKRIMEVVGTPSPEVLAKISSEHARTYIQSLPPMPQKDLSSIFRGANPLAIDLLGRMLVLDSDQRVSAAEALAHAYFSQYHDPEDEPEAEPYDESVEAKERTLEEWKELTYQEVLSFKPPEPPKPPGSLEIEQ
The target in assay [3] is Phosphatidylinositol 4,5-bisphosphate 3-kinase catalytic subunit gamma isoform (Homo sapiens) (UniProt P48736). Nature of the assay: Ratio of staurosporine to compound binding affinity to PI3Kgamma in presence of DTT.
Chain of Phosphatidylinositol 4,5-bisphosphate 3-kinase catalytic subunit gamma isoform (Homo sapiens) (P48736 whole entry, looked up, canonical isoform): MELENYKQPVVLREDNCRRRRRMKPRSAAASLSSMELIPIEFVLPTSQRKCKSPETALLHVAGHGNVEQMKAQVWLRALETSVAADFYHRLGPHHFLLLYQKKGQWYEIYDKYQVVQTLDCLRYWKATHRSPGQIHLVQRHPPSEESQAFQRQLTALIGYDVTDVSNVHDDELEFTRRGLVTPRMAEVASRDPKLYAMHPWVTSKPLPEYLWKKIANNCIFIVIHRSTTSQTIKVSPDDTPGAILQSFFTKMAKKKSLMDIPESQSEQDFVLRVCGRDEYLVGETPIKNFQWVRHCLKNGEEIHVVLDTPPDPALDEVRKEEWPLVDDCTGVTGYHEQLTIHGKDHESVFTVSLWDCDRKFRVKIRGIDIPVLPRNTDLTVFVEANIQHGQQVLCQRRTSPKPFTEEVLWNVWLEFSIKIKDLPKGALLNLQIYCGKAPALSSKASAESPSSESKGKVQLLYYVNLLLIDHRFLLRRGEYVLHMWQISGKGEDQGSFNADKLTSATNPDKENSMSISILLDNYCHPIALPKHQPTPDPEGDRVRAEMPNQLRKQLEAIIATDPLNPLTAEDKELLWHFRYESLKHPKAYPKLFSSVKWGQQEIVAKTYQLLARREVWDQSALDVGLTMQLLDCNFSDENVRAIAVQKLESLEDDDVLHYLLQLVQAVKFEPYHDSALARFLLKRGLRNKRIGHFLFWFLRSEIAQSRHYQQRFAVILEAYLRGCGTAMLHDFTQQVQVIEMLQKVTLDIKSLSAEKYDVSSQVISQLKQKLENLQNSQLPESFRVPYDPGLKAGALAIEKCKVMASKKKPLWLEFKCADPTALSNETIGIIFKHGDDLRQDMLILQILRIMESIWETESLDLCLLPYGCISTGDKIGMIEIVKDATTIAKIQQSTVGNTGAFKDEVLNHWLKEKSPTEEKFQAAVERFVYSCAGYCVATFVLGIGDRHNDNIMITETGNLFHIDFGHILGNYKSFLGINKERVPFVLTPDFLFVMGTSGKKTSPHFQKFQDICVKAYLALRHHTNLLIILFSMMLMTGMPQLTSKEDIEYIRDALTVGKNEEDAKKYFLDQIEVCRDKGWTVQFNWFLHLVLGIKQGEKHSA
The target in assay [4] is Mitogen-activated protein kinase 10 (Homo sapiens) (UniProt P53779). Briefly: Binding affinity to human JNK3 at 500 nM by cell-based competition binding assay relative to control in presence of DTT. The essentials: (§1)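 Competition binding screen (Ambit) across a panel of 90 kinases, scoring test ligand displacement of each kinase's binding relative to control. The screen ran under reducing conditions with 7.5 mM DTT.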
Chain of Mitogen-activated protein kinase 10 (Homo sapiens) (P53779 whole entry): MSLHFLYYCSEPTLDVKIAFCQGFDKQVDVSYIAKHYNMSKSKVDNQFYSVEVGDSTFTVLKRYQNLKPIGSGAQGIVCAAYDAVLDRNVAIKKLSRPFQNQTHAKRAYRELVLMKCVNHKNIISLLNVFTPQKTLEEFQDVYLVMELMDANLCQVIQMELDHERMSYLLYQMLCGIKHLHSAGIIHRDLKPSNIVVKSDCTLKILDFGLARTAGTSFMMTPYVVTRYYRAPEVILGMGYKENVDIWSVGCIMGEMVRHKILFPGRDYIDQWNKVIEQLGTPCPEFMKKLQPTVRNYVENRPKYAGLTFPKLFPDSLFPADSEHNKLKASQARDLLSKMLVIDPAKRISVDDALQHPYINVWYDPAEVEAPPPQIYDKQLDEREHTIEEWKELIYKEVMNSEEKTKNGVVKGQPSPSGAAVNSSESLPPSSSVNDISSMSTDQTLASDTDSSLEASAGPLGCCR

In assay [5] the target is Mitogen-activated protein kinase 9 (Homo sapiens) (UniProt P45984). Nature of the assay: Binding affinity to human JNK2 at 500 nM by cell-based competition binding assay relative to control in presence of DTT. The essentials:
as §1

Assay [6] has as its target Mitogen-activated protein kinase 8 (Homo sapiens) (UniProt P45983). Briefly: Binding affinity to human JNK1 at 200 nM by cell-based competition binding assay relative to control in presence of DTT. The method in brief:
as §1

For assay [7], the target named is Proto-oncogene tyrosine-protein kinase Src (Homo sapiens) (UniProt P12931). Briefly: Binding affinity to human SRC at 200 nM by cell-based competition binding assay relative to control in presence of DTT.
Assay [8] deals with Tyrosine-protein kinase ABL1 (Homo sapiens), P00519 [E255K]. Nature of the assay: Binding affinity to human ABL1 E255K mutant at 200 nM by cell-based competition binding assay relative to control in presence of DTT. The essentials: (§2)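 Kinase binding profiling ran on a commercial (Ambit) competitive binding screen against a panel of 90 kinases. The screen used reducing conditions with 7.5 mM DTT. To withstand the DTT, the bivalent ligand was tested as its amide isostere, with the disulfide replaced. A staurosporine derivative carrying a 3 β-alanine linker was run as the reference compound.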

In assay [9] the test system is Mast/stem cell growth factor receptor Kit (Homo sapiens), P10721 [V559D,T670I]. Briefly: Binding affinity to human KIT V559D,T670I mutant at 200 nM by cell-based competition binding assay relative to control in presence of DTT. The essentials:
as §1

The target in assay [10] is Fibroblast growth factor receptor 2 (Homo sapiens) (UniProt P21802). Nature of the assay: Binding affinity to human FGFR2 at 200 nM by cell-based competition binding assay relative to control in presence of DTT. The essentials:
(§3)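 Commercial (Ambit) competitive kinase-binding panel of 90 kinases measured the binding profile. Run under reducing conditions of 7.5 mM DTT. Binding is expressed relative to control.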

Assay [11] has as its target Phosphatidylinositol 4,5-bisphosphate 3-kinase catalytic subunit alpha isoform (Homo sapiens) (UniProt P42336). Briefly: Binding affinity to human PIK3Calpha at 200 nM by cell-based competition binding assay relative to control in presence of DTT.
Assay [12] has as its system Tyrosine-protein kinase ABL1 (Homo sapiens), P00519 [T315I]. Nature of the assay: Binding affinity to human ABL1 T315I mutant at 200 nM by cell-based competition binding assay relative to control in presence of DTT. The essentials: as §2
Assay [13] has as its target Non-receptor tyrosine-protein kinase TYK2 (Homo sapiens) (UniProt P29597). Nature of the assay: Binding affinity to human TYK2 kinase domain 2 at 200 nM by cell-based competition binding assay relative to control in presence of DTT.
The target in assay [14] is T1, Aurora kinase A (Homo sapiens) (UniProt O14965).
T1 sequence (whole entry): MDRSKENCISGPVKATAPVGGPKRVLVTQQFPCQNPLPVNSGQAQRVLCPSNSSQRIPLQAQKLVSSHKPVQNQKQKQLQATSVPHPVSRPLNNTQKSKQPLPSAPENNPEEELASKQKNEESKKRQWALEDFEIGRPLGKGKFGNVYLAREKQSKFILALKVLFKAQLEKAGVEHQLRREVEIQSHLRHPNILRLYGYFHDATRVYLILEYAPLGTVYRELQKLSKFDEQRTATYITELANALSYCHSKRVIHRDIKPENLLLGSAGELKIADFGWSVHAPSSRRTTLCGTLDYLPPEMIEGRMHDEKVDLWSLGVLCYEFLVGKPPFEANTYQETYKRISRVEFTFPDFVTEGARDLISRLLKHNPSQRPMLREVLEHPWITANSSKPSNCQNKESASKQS
Briefly: Binding affinity to human aurora kinase A at 200 nM by cell-based competition binding assay relative to control in presence of DTT.

In assay [15] the target is cAMP-dependent protein kinase catalytic subunit alpha (Homo sapiens) (UniProt P17612). Briefly: Binding affinity to human PKACalpha at 50 nM by cell-based competition binding assay relative to control in presence of DTT.
Assay [16] deals with Insulin-like growth factor 1 receptor (Homo sapiens) (UniProt P08069). Nature of the assay: Binding affinity to human IGF1R at 50 nM by cell-based competition binding assay relative to control in presence of DTT. The method in brief: as §1
For assay [17], the target named is Fibroblast growth factor receptor 2 (Homo sapiens) (UniProt P21802). Briefly: Binding affinity to human FGFR2 at 50 nM by cell-based competition binding assay relative to control in presence of DTT. The method in brief: as §3
Chain of Fibroblast growth factor receptor 2 (Homo sapiens) (P21802 22-821 limits assumed): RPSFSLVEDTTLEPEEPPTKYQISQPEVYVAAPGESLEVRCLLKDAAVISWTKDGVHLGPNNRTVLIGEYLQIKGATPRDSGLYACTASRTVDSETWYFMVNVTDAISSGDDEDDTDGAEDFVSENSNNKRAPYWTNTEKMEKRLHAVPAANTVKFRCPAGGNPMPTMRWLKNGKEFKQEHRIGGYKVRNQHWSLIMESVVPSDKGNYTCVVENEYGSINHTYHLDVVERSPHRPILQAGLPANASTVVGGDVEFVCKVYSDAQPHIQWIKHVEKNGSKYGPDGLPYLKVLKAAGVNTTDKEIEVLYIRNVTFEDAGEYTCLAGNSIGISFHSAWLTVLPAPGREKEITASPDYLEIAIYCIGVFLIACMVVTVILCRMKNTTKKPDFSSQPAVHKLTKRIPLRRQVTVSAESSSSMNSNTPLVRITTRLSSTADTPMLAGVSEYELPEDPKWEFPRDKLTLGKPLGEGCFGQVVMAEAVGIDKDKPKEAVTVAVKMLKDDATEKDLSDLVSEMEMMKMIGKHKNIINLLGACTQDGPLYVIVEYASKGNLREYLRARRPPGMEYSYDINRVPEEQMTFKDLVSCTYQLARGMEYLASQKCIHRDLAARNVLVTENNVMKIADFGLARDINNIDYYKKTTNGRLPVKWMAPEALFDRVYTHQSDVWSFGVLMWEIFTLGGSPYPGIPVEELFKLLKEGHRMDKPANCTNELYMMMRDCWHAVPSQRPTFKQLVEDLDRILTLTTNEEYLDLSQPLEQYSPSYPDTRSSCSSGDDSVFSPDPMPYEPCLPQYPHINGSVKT
Assay [18] addresses Non-receptor tyrosine-protein kinase TYK2 (Homo sapiens) (UniProt P29597). Nature of the assay: Binding affinity to human TYK2 kinase domain 2 at 50 nM by cell-based competition binding assay relative to control in presence of DTT.

SMILES strings stand for the structures. *1 amine or outer side, *2 acyl side, *3 side chain or, on linkers, in order; H or OH if unused. Where a SMILES comes first, the peptide text is derived from it. Bridges are numbered along the chain shown (N, C = ends). [ ]: non-standard residue; d: D form. The star is where a group is joined. Staurosporine = CO[C@@H]1[C@H](N(C)*)C[C@H]2O[C@]1(C)n1c3ccccc3c3c4c(c5c6ccccc6n2c5c31)C(=O)NC4; Suc = O=C(CCC(=O)[*:2])[*:1]; Dap = NC[C@H](N)C(=O)O; βAla = NCCC(=O)O

Chain of Non-receptor tyrosine-protein kinase TYK2 (Homo sapiens) (P29597 whole entry, the tested form may be a part): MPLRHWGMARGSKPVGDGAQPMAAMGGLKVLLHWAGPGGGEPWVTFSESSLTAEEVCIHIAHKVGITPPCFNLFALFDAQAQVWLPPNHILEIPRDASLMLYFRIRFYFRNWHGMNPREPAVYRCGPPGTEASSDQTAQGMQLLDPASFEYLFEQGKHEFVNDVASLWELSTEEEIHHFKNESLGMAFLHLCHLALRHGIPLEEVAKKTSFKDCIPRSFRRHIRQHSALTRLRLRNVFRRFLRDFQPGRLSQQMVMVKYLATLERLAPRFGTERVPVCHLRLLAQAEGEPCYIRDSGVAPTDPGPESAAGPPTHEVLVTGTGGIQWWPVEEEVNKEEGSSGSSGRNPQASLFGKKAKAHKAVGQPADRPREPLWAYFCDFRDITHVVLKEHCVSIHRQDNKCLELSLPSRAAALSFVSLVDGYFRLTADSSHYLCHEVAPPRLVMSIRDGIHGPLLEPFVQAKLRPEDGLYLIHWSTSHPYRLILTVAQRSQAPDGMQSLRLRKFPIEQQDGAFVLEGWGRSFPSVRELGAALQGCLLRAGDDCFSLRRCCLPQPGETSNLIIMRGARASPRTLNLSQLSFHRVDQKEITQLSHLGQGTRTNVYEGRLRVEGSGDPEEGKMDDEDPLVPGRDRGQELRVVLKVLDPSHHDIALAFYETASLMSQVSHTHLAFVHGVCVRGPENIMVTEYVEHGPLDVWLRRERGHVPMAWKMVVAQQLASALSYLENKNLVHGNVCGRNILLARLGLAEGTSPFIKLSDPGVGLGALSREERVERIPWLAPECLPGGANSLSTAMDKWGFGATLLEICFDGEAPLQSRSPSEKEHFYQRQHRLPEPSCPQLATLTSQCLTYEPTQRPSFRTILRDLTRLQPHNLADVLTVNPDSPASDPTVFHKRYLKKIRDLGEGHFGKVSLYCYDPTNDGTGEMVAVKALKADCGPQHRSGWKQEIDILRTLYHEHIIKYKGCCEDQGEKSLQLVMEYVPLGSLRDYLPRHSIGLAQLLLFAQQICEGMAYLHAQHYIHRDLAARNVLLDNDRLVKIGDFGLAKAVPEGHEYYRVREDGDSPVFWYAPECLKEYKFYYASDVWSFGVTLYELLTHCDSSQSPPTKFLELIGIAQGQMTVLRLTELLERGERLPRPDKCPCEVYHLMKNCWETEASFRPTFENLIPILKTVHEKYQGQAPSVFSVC
Chain of Mitogen-activated protein kinase 9 (Homo sapiens) (P45984 whole entry, looked up): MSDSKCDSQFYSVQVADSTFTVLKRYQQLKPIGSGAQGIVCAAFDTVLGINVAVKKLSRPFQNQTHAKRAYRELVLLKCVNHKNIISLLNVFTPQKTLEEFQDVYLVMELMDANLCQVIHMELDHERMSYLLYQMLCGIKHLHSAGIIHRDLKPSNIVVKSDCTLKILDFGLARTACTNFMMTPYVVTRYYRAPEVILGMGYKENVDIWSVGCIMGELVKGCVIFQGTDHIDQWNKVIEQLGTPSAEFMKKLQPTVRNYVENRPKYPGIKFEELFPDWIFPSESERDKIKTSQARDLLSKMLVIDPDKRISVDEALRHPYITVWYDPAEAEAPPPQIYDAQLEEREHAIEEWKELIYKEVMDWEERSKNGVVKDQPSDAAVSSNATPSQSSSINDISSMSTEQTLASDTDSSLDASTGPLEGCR
Chain of Mitogen-activated protein kinase 8 (Homo sapiens) (P45983 whole entry): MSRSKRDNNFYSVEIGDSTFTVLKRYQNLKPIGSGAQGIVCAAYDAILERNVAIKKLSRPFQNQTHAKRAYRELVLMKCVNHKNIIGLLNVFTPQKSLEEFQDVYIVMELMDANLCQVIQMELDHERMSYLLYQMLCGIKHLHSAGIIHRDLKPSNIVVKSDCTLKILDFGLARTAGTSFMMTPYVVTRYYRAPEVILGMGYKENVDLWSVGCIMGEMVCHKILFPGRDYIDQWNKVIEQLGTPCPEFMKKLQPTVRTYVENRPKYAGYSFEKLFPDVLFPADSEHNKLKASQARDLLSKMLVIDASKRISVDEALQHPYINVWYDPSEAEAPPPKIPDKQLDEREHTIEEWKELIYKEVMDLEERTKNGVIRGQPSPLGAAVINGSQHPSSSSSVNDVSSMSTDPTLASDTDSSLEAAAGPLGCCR

Take `CO[C@@H]1[C@H](N(C)C(=O)CCC(=O)NCCC(=O)NCCC(=O)NCCC(N)=O)C[C@H]2O[C@]1(C)n1c3ccccc3c3c4c(c5c6ccccc6n2c5c31)C(=O)NC4`: the Activity in assay [1] was 5.6%; in assay [2], 100%; in assay [4], 55%; in assay [5], 87%. Moreover, the Selectivity ratio in assay [3] is 6.

For the molecule `CO[C@@H]1[C@H](N(C)C(=O)CCC(=O)NCCC(=O)NCCC(=O)NCCC(=O)NCCC(=O)NCCC(=O)NCCC(=O)NCCC(=O)N[C@H]2CSSC[C@@H](C(=O)NCC(N)=O)NC(=O)CNC(=O)[C@H](Cc3ccccc3)NC(=O)[C@H](C(C)C)NC(=O)[C@H](CCCNC(=N)N)NC(=O)[C@H](Cc3ccccc3)NC(=O)[C@H](C(C)C)NC2=O)C[C@H]2O[C@]1(C)n1c3ccccc3c3c4c(c5c6ccccc6n2c5c31)C(=O)NC4` ({Staurosporine-Suc-βAla-βAla-βAla-βAla-βAla-βAla-βAla}-CVFRVFGCG-NH2; disulfide 1-8), the Activity in [6] came out at 83%; in assay [7] it was 100%; in assay [8], 100%; in assay [9] it was 4.1%; in assay [10] it was 66%; in assay [11], 89%. In addition, the figures for the Activity in assay [12], in assay [13] and in [14] were 78%, 62% and 19%, respectively.

`CO[C@@H]1[C@H](N(C)C(=O)CCC(=O)NCCC(=O)NCCC(=O)NCCC(=O)NCCC(=O)NCCC(=O)NCCC(=O)NCCC(=O)N[C@H]2CNC(=O)C[C@@H](C(N)=O)NC(=O)CNC(=O)[C@H](Cc3ccccc3)NC(=O)[C@H](C(C)C)NC(=O)[C@H](CCCNC(=N)N)NC(=O)[C@H](Cc3ccccc3)NC(=O)[C@H](C(C)C)NC2=O)C[C@H]2O[C@]1(C)n1c3ccccc3c3c4c(c5c6ccccc6n2c5c31)C(=O)NC4` ({Staurosporine-Suc-βAla-βAla-βAla-βAla-βAla-βAla-βAla}-[Dap]VFRVFGD-NH2; lactam 1-8): the Activity in [15] stood at 10%; in [16], 100%; in assay [17] it was 86%; in assay [18], 100%.
